Tests used:
[1] = Inhibition of WNT5A mRNA expression in human dermal papilla cells after 24 hrs by quantigene assay; assay type: functional, cell-based
In short: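 Human dermal papilla cells (gift, fifth subculture) in MEM with 12% FBS, seeded at 1 × 10⁴ cells/well, cultured overnight, then exposed 24 h to compounds or no-compound medium. WNT-5A mRNA quantified by branched-DNA QuantiGene: lysates on capture plate, WNT-5A probes 53 °C 20 h, amplifier then alkaline phosphatase probe each 46 °C 1 h, Lumi-Phos Plus 46 °C 30 min, luminescence read. IC50 reported.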

[2] = Cytotoxicity against human dermal papilla cells by Alamar blue assay; assay type: cell-based; conditions: read-out: TC50 (the source's name)
In short: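 Dermal papilla cells seeded at 5 × 10³ cells/well, grown 16 h in MEM with 12% FBS, then given medium with or without test compounds for 24 h. Medium swapped for one containing 10% Alamar Blue and cells cultured 4 h more; fluorescence read at Ex 544 nm/Em 590 nm. TC50 reported.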

[3] = Inhibition of HSP90

SMILES | IC50 ([1]; Homo sapiens, 24 h) | IC50 [1] | IC50 [3] | CC50 [2]
C[C@@H]1CCCCCCCC(=O)Cc2cc(O)cc(O)c2C(=O)O1 | > 50 µM | – | – | –
C[C@@H]1C[C@H]2O[C@@H]2\C=C/C=C/C(=N\OCc2ccccc2)Cc2c(Cl)c(O)cc(O)c2C(=O)O1 | 0.51 µM | – | – | 65.6 µM
C[C@@H]1C/C=C/CC/C=C/[C@@H](O)Cc2cc(O)cc(O)c2C(=O)O1 | > 50 µM | – | – | –
COc1cc(O)c2c(c1Cl)C[C@@H](O)/C=C/CC[C@H]1O[C@@H]1C[C@@H](C)OC2=O | > 100 µM | – | – | –
C[C@@H]1C[C@H]2O[C@@H]2CC/C=C/[C@H](O)Cc2cc(O)cc(O)c2C(=O)O1 | 13.2 µM | – | – | > 100 µM
C[C@@H]1C[C@H]2O[C@@H]2CCCC[C@H](O)Cc2c(Cl)c(O)cc(O)c2C(=O)O1 | 5.89 µM | – | – | > 100 µM
CC(=O)S[C@@H]1/C=C/CC(=O)Cc2c(Cl)c(O)cc(O)c2C(=O)O[C@H](C)C[C@H]2O[C@@H]21 | 2.34 µM | – | – | > 100 µM
C[C@@H]1C[C@@H](O)C/C=C\CCC(=O)Cc2c(Cl)c(O)cc(O)c2C(=O)O1 | > 50 µM | – | – | –
C[C@@H]1C[C@H]2O[C@@H]2CC/C=C/C(=O)Cc2cc(O)cc(O)c2C(=O)O1 [MONOCILLIN III] | 9.43 µM | – | – | 28.9 µM
C[C@@H]1C[C@H]2S[C@@H]2/C=C\C=C\C(=O)Cc2c(Cl)c(O)cc(O)c2C(=O)O1 | 9.13 µM | – | – | 28.2 µM
C[C@@H]1CC(O)C2C=CC(CC(=O)Cc3c(Cl)c(O)cc(O)c3C(=O)O1)O2 (stereo partly drawn) | > 50 µM | – | – | –
C[C@@H]1C[C@@H](O)CCCCCC(=O)Cc2c(Cl)c(O)cc(O)c2C(=O)O1 | > 50 µM | – | – | –
C[C@@H]1C[C@H]2O[C@@H]2/C=C\C=C\C(=O)Cc2c(Cl)c(O)cc(O)c2C(=O)O1 [RADICICOL] | 0.19 µM | – | – | 15.3 µM
C[C@@H]1C[C@H]2O[C@@H]2C/C=C/CC(=O)Cc2c(Cl)c(O)cc(O)c2C(=O)O1 | 7.69 µM | – | – | > 100 µM
C[C@@H]1C[C@H]2O[C@@H]2CC/C=C/[C@@H](O)Cc2c(Cl)c(O)cc(O)c2C(=O)O1 | > 100 µM | – | – | > 100 µM
C[C@@H]1C[C@H]2O[C@@H]2CCCCC(=O)Cc2cc(O)cc(O)c2C(=O)O1 [TETRAHYDROMONOCILLIN I] | 15 µM | – | – | –
C[C@@H]1C/C=C/CC/C=C/[C@H](O)Cc2cc(O)cc(O)c2C(=O)O1 | > 50 µM | – | – | –
CC(=O)S[C@@H]1/C=C\CC(=O)Cc2c(Cl)c(O)cc(O)c2C(=O)O[C@H](C)C[C@H]2O[C@@H]21 | 0.5 µM | – | – | > 100 µM
C[C@H]1C[C@H]2O[C@@H]2CC/C=C/C(=O)Cc2c(Cl)c(O)cc(O)c2C(=O)O1 [POCHONIN A] | 2.64 µM | – | 0.09 µM | 57.3 µM
C[C@@H]1C[C@@H](O)CC/C=C/CC(=O)Cc2c(Cl)c(O)cc(O)c2C(=O)O1 | > 50 µM | – | – | –
C[C@@H]1C[C@H]2O[C@@H]2C(Sc2ccccc2)/C=C\CC(=O)Cc2c(Cl)c(O)cc(O)c2C(=O)O1 (stereo partly drawn) | 0.27 µM | – | – | > 50 µM
C[C@@H]1C[C@H]2O[C@@H]2CCCC[C@@H](O)Cc2c(Cl)c(O)cc(O)c2C(=O)O1 | > 100 µM | – | – | > 100 µM
C[C@@H]1C[C@H]2O[C@@H]2[C@H](Sc2ccccc2)CCCC(=O)Cc2c(Cl)c(O)cc(O)c2C(=O)O1 | > 50 µM | – | – | > 50 µM
C[C@@H]1C[C@H]2O[C@@H]2CCCCC(=O)Cc2c(Cl)c(O)cc(O)c2C(=O)O1 [TETRAHYDRORADICICOL] | 2.24 µM | – | – | > 100 µM
COc1cc(OC)c2c(c1Cl)C[C@@H](O)/C=C/CC[C@H]1O[C@@H]1C[C@@H](C)OC2=O | > 100 µM | – | – | –
C[C@@H]1C[C@H]2O[C@@H]2CC/C=C/[C@H](O)Cc2c(Cl)c(O)cc(O)c2C(=O)O1 | 1.89 µM | – | – | > 100 µM
C[C@@H]1C[C@H]2O[C@@H]2C/C=C/C[C@@H](O)Cc2c(Cl)c(O)cc(O)c2C(=O)O1 | > 50 µM | – | – | –
C[C@@H]1C[C@H]2O[C@@H]2C/C=C/C[C@H](O)Cc2c(Cl)c(O)cc(O)c2C(=O)O1 | > 50 µM | – | – | –

Continued, in another order:

IC50 ([1]; Homo sapiens, 24 h) | IC50 [1] | IC50 [3] | SMILES | CC50 [2]
– | 13.3 µM | – | C[C@@H]1C[C@@H](O)C(Cl)/C=C\C=C\C(=O)Cc2c(Cl)c(O)cc(O)c2C(=O)O1 (single isomer, unassigned) | 42 µM
> 100 µM | – | – | CC(=O)Oc1cc(OC(C)=O)c2c(c1Cl)CC(OC(C)=O)/C=C/CC[C@H]1O[C@@H]1C[C@@H](C)OC2=O (stereo partly drawn) | –
3.76 µM | – | – | COc1cc(OC)c2c(c1Cl)CC(=O)/C=C/C=C\[C@H]1O[C@@H]1C[C@@H](C)OC2=O [DIMETHYL RADICICOL] | 8.4 µM
> 50 µM | – | – | C[C@@H]1C[C@@H](O)[C@@H](O)/C=C\C=C\C(=O)Cc2c(Cl)c(O)cc(O)c2C(=O)O1 | –
0.26 µM | – | – | C[C@@H]1C[C@H]2O[C@@H]2\C=C/C=C/C(=N\O)Cc2c(Cl)c(O)cc(O)c2C(=O)O1 | 89.5 µM
1.22 µM | – | – | CO/N=C1/C=C/C=C\[C@H]2O[C@@H]2C[C@@H](C)OC(=O)c2c(O)cc(O)c(Cl)c2C1 | > 100 µM
– | > 50 µM | – | C[C@@H]1C[C@@H](O)[C@H](Cl)/C=C\C=C\C(=O)Cc2c(Cl)c(O)cc(O)c2C(=O)O1 | –
1.93 µM | – | – | C[C@@H]1C[C@H]2O[C@@H]2/C=C\C=C\C(=O)Cc2cc(O)cc(O)c2C(=O)O1 [MONOCILLIN I] | 2.9 µM
0.15 µM | – | – | CO\N=C1/C=C/C=C\[C@H]2O[C@@H]2C[C@@H](C)OC(=O)c2c(O)cc(O)c(Cl)c2C1 | > 100 µM
15.7 µM | – | – | C[C@@H]1C[C@H]2OC(=O)O[C@H]2/C=C\C=C\C(=O)Cc2c(Cl)c(O)cc(O)c2C(=O)O1 | 28.1 µM
0.3 µM | – | – | CC(=O)Oc1cc(OC(C)=O)c2c(c1Cl)CC(=O)/C=C/C=C\[C@H]1O[C@@H]1C[C@@H](C)OC2=O [RADICICOL DIACETATE] | 29.1 µM
0.06 µM | – | – | C[C@@H]1C[C@H]2O[C@@H]2\C=C/C=C/C(=N/OCc2ccccc2)Cc2c(Cl)c(O)cc(O)c2C(=O)O1 | 42.1 µM
2.07 µM | – | – | C[C@@H]1C[C@H]2O[C@@H]2/C=C\C=C\[C@H](O)Cc2c(Cl)c(O)cc(O)c2C(=O)O1 | > 100 µM
